Consider 31 compounds from ChEMBL document CHEMBL1130321, “Synthesis and in vitro activity of 3 beta-substituted-3 alpha-hydroxypregnan-20-ones: allosteric modulators of the GABAA receptor” (J Med Chem, 1997).

For assay [1], the target named is GABA-A receptor; anion channel. Nature of the assay: Ability to allosterically modulate the binding of [35S]TBPS to gamma-aminobutyric-acid A receptor in rat brain cortical P2 membranes. It counts as cell membranes, Membrane. In a few lines:
(§1)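 Rat cortical P2 membranes washed in 200 mM NaCl/50 mM Na-K phosphate pH 7.4. Incubated with 2 nM [35S]TBPS, 5 µM GABA and compound at nine concentrations from 1 nM to 10 µM final (DMSO 0.5% final), 90 min at room temperature. Nonspecific binding was defined with 2 µM unlabeled TBPS. Read-out was filtration and scintillation counting. IC50 and Imax came from partial or full inhibition fits chosen by F-test. Values are mean ± SEM of 3-9 experiments.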

For another assay, the species on record is Rattus norvegicus. Kind of assay: Percent of maximal extent of inhibition was calculated by fitting [35S]TBPS inhibition data to a sigmoid function (rat brain cortical P2 membranes). It counts as functional. The essentials: as §1
The target of assay [2] is T1, GABA-A receptor; alpha-1/beta-2/gamma-2 (Homo sapiens, UniProt P14867+P18507+P47870).
T1 sequence (P14867 whole entry): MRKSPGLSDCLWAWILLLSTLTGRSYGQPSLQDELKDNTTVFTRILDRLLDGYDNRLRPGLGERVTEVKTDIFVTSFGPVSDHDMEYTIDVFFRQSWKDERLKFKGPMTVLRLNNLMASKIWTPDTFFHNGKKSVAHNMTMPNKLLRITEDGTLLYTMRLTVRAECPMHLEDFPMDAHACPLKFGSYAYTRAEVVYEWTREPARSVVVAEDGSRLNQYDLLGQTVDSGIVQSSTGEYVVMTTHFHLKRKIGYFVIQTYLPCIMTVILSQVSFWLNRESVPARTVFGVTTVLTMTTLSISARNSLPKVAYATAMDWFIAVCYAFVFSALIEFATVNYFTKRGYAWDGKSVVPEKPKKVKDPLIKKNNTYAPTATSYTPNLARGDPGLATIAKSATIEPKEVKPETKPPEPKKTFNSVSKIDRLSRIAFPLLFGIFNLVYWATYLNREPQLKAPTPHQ
T1 sequence (P47870 whole entry): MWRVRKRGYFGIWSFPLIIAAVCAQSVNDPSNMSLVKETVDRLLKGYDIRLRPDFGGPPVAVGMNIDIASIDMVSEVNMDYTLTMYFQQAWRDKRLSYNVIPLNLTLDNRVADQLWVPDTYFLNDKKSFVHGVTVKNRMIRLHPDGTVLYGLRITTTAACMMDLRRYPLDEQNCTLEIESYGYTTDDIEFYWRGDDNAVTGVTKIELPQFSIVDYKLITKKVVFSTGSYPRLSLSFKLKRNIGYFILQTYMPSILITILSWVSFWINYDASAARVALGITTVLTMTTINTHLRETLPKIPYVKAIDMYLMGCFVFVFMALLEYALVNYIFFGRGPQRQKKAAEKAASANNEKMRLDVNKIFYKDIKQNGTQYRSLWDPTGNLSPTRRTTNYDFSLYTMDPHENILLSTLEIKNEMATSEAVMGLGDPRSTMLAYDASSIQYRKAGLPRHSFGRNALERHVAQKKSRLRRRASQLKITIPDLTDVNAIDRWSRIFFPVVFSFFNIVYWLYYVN
T1 sequence (P18507 whole entry): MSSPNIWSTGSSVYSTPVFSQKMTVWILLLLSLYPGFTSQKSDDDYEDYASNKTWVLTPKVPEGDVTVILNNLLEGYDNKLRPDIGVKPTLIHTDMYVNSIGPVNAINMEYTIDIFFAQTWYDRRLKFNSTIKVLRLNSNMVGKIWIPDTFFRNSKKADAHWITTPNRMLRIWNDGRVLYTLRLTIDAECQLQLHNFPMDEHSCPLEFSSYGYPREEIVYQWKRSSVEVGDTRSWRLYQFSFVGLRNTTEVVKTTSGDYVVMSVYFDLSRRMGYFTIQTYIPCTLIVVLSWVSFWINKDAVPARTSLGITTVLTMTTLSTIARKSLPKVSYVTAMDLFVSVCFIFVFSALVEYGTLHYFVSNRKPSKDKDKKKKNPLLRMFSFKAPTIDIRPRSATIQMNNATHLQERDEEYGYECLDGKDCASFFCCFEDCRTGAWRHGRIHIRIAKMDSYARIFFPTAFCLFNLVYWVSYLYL
Nature of the assay: Potentiation of GABA-activated currents in Xenopus oocytes expressing cloned human alpha-1-beta-2-gamma-2L subunits of GABA-A receptor. It counts as functional, cell-based, Oocyte. In a few lines:
(§2)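 Xenopus oocytes were injected with human α1, β2 and γ2L cRNAs at 1:1:1, ~1 ng each. Two-electrode voltage clamp was done in frog Ringer (HEPES 5 mM, pH 7.4). Currents were scaled to the maximum elicited by 3 mM GABA. Steroid was applied in increasing concentrations to a fixed GABA response of ~0.05 fractional current, with DMSO 0.3% final. Data were fitted to a four-parameter logistic and given as mean ± SEM.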

In assay [3] the target is GABA-A receptor; alpha-1/beta-2/gamma-2 (Homo sapiens) (UniProt P14867+P47870+P18507). Nature of the assay: Efficacy as fractional response (FR) relative to GABA maximal current elicited in Xenopus oocytes. To be noted: Oocyte. It counts as functional, cell-based. The essentials:
as §2

One may read the IC50 as the point on the concentration scale where inhibition reaches its midpoint. The low end stands for greater potency, the high end for weaker potency. As for `C#CC[C@@]1(O)CC[C@@]2(C)[C@@H](CC[C@@H]3[C@@H]2CC[C@]2(C)[C@@H](C(C)=O)CC[C@@H]32)C1`, the concentration for half-maximal inhibition (IC50) in assay [1] is 50 nM. Also, the Imax in the assay listed under Rattus norvegicus was 43%.
For `C=C=CC[C@@]1(O)CC[C@@]2(C)[C@@H](CC[C@@H]3[C@@H]2CC[C@]2(C)[C@@H](C(C)=O)CC[C@@H]32)C1` the same measures were 365 nM and 57%.
For `C=C[C@@]1(O)CC[C@@]2(C)[C@@H](CC[C@@H]3[C@@H]2CC[C@]2(C)[C@@H](C(C)=O)CC[C@@H]32)C1` the same measures were 120 nM and 94%.
The like results for `CC[C@@]1(O)CC[C@@]2(C)[C@@H](CC[C@@H]3[C@@H]2CC[C@]2(C)[C@@H](C(C)=O)CC[C@@H]32)C1` were, in that order, 257 nM and 69%.
Broadly, the EC50 is the concentration at which the effect is half-maximal. As to `CC(=O)[C@H]1CC[C@H]2[C@@H]3CC[C@H]4C[C@](C)(O)CC[C@]4(C)[C@H]3CC[C@]12C` [GANAXOLONE], in assay [1], the IC50 amounted to 80 nM. Further, the Imax in the assay filed under Rattus norvegicus is 94%. In addition, in assay [2], the EC50 came to 260 nM. The compound also displayed an Efficacy in assay [3] of 0.8.
In assay [1], `CC(=O)[C@H]1CC[C@H]2[C@@H]3CC[C@H]4C[C@@](O)(CC(N)=O)CC[C@]4(C)[C@H]3CC[C@]12C` had a half-maximal inhibitory concentration (IC50) of over 10000 nM. Further, in the assay filed under Rattus norvegicus, the Imax was 28%.
For `C=CC[C@@]1(O)CC[C@@]2(C)[C@@H](CC[C@@H]3[C@@H]2CC[C@]2(C)[C@@H](C(C)=O)CC[C@@H]32)C1` the same measures were 231 nM and 59%.
In assay [1], `COC[C@@]1(O)CC[C@@]2(C)[C@H](CC[C@@H]3[C@@H]2CC[C@]2(C)[C@@H](C(C)=O)CC[C@@H]32)C1` displayed an IC50 of 40 nM. For the same compound, in the assay listed under Rattus norvegicus, the Imax is 103%.
For `CC(=O)[C@H]1CC[C@H]2[C@@H]3CC[C@H]4C[C@@](O)(CI)CC[C@]4(C)[C@H]3CC[C@]12C` the same measures were 702 nM and 50%.
For `C=C[C@@]1(O)CC[C@@]2(C)[C@H](CC[C@@H]3[C@@H]2CC[C@]2(C)[C@@H](C(C)=O)CC[C@@H]32)C1` the same measures were 43 nM and 103%.
`CC(=O)[C@H]1CC[C@H]2[C@@H]3CC[C@H]4C[C@H](O)CC[C@]4(C)[C@H]3CC[C@]12C` [BREXANOLONE]: the IC50 in assay [1] was 51 nM. The Imax in the assay filed under Rattus norvegicus was 95%. In addition, the EC50 in assay [2] came out at 160 nM. The compound further returned an Efficacy in assay [3] of 0.91.
Consider `C=CCC[C@@]1(O)CC[C@@]2(C)[C@@H](CC[C@@H]3[C@@H]2CC[C@]2(C)[C@@H](C(C)=O)CC[C@@H]32)C1`, for which the IC50 in assay [1] worked out at 325 nM. Moreover, in the assay listed under Rattus norvegicus, the Imax was 59%.
Take `CC(=O)[C@H]1CC[C@H]2[C@@H]3CC[C@@H]4C[C@](C)(O)CC[C@]4(C)[C@H]3CC[C@]12C`: the Imax in the assay filed under Rattus norvegicus is 104%.
In assay [1], `CC(=O)[C@H]1CC[C@H]2[C@@H]3CC[C@H]4C[C@@](O)(CCl)CC[C@]4(C)[C@H]3CC[C@]12C` gave an IC50 of 71 nM. Besides, the Imax in the assay listed under Rattus norvegicus is 33%.
Turning to `C#CC[C@@]1(O)CC[C@@]2(C)[C@H](CC[C@@H]3[C@@H]2CC[C@]2(C)[C@@H](C(C)=O)CC[C@@H]32)C1`, the IC50 in assay [1] came to 214 nM. Also, the Imax in the assay filed under Rattus norvegicus is 101%.
`CCCOC[C@@]1(O)CC[C@@]2(C)[C@@H](CC[C@@H]3[C@@H]2CC[C@]2(C)[C@@H](C(C)=O)CC[C@@H]32)C1`: in assay [1], the IC50 was determined as 655 nM. Moreover, in the assay filed under Rattus norvegicus, the Imax was 94%.
The like results for `CC(=O)[C@H]1CC[C@H]2[C@@H]3CC[C@H]4C[C@@](O)(CBr)CC[C@]4(C)[C@H]3CC[C@]12C` were, in that order, 224 nM and 44%.
For `CC(C)(C)OC(=O)c1ncn2c1C1CCCN1C(=O)c1c(Br)cccc1-2` (centres undefined) the same measures were 6.1 nM and 27%.
On to `CC(=O)[C@H]1CC[C@H]2[C@@H]3CC[C@H]4C[C@@](O)(CO)CC[C@]4(C)[C@H]3CC[C@]12C`, for which the IC50 in assay [1] was found to be 2130 nM. The Imax in the assay filed under Rattus norvegicus is 101%. Besides, in assay [2], the EC50 is about 20000 nM.
For the compound `CCOC[C@@]1(O)CC[C@@]2(C)[C@@H](CC[C@@H]3[C@@H]2CC[C@]2(C)[C@@H](C(C)=O)CC[C@@H]32)C1`, the IC50 in assay [1] stood at 230 nM. Besides, the Imax in the assay filed under Rattus norvegicus was 104%.
On to `C#C[C@@]1(O)CC[C@@]2(C)[C@H](CC[C@@H]3[C@@H]2CC[C@]2(C)[C@@H](C(C)=O)CC[C@@H]32)C1`, for which the Imax in the assay filed under Rattus norvegicus was 101%.
In the case of `CC(=O)[C@H]1CC[C@H]2[C@@H]3CC[C@H]4C[C@@](O)(CN=[N+]=[N-])CC[C@]4(C)[C@H]3CC[C@]12C`, the IC50 in assay [1] came to 27 nM. Besides, the Imax in the assay filed under Rattus norvegicus was 99%. Also, in assay [2], the EC50 was 150 nM. The Efficacy in assay [3] was found to be 0.8.
`CC(=O)[C@H]1CC[C@H]2[C@@H]3CC[C@@H]4C[C@@](O)(CCl)CC[C@]4(C)[C@H]3CC[C@]12C` had an IC50 in assay [1] of 243 nM. Moreover, the Imax in the assay filed under Rattus norvegicus is 103%.
As to `CCC[C@@]1(O)CC[C@@]2(C)[C@@H](CC[C@@H]3[C@@H]2CC[C@]2(C)[C@@H](C(C)=O)CC[C@@H]32)C1`, the IC50 in assay [1] came out at 173 nM. Further, the Imax in the assay filed under Rattus norvegicus is 42%.
The like results for `CC(=O)[C@H]1CC[C@H]2[C@@H]3CC[C@H]4C[C@@](O)(CF)CC[C@]4(C)[C@H]3CC[C@]12C` were, in that order, 228 nM and 79%.
In the case of `CC(=O)[C@H]1CC[C@H]2[C@@H]3CC[C@H]4C[C@@](O)(C(F)(F)F)CC[C@]4(C)[C@H]3CC[C@]12C`, in assay [1], the IC50 turned out to be 266 nM. In addition, the Imax in the assay listed under Rattus norvegicus was 44%. For the same compound, the EC50 in assay [2] came out at 390 nM. Moreover, the Efficacy in assay [3] came out at 0.3.
The compound `COC[C@@]1(O)CC[C@@]2(C)[C@@H](CC[C@@H]3[C@@H]2CC[C@]2(C)[C@@H](C(C)=O)CC[C@@H]32)C1` came in with an IC50 in assay [1] of 76 nM. Besides, the Imax in the assay listed under Rattus norvegicus is 104%.
With `CN1C(=O)CN=C(c2ccccc2)c2cc(Cl)ccc21`, in the assay filed under Rattus norvegicus, the Imax was 49%.
For `C#C[C@@]1(O)CC[C@@]2(C)[C@@H](CC[C@@H]3[C@@H]2CC[C@]2(C)[C@@H](C(C)=O)CC[C@@H]32)C1`, in assay [1], the IC50 was determined as 64 nM. Moreover, the Imax in the assay listed under Rattus norvegicus was 93%.
`CC(=O)[C@H]1CC[C@H]2[C@@H]3CC[C@H]4C[C@@](O)(CN(C)C)CC[C@]4(C)[C@H]3CC[C@]12C` returned an IC50 in assay [1] of over 10000 nM. In addition, the Imax in the assay filed under Rattus norvegicus is 0%. In assay [2], the EC50 is over 50000 nM.
In assay [1], `CC[C@@]1(O)CC[C@@]2(C)[C@H](CC[C@@H]3[C@@H]2CC[C@]2(C)[C@@H](C(C)=O)CC[C@@H]32)C1` yielded an IC50 of 135 nM. Besides, in the assay listed under Rattus norvegicus, the Imax was 95%.
